# Sampled rows, rich in hits. Any-hit rate of the full collection: about 4%.
# GPR7 antagonist – human neuropeptides B/W receptor 1 antagonism; hit rate 1.1% among 290,000; GPR7-expressing cells, fluorescence antagonist assay; inhibition, % at 4.4 µM; P48145; in the data active means inhibition above about 16%, passing the limit was not always enough;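 further: cells stimulated with the agonist NPW; 0% = agonist with vehicle and 100% = vehicle without agonist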
# Target sequence (P48145 whole entry, looked up): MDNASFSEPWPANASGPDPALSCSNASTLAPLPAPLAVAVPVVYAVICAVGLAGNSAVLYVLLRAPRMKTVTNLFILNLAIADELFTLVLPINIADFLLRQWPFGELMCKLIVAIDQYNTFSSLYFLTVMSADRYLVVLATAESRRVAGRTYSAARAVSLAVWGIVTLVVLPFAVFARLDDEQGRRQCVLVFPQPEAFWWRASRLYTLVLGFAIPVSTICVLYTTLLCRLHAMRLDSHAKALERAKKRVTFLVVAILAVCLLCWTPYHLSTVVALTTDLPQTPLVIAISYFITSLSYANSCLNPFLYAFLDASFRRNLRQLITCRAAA
# DAGLB inhibitor – diacylglycerol lipase beta (human) inhibition; Q8NCG7; HEK293T DAGLB membrane lysate, EnzChek fluorogenic substrate; inhibition, % at 5.17 µM; hit rate 0.059% among 340,000; AID 504411; in the data active means inhibition above about 34%;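 further: 0% = enzyme with vehicle and 100% = wells lacking enzyme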
# TAAR1 ag – human TAAR1 agonism; activation, % at 3 µM; Q96RJ0; CHO RD-HGA16 TAAR1, Fluo-8 calcium fluorescence; vehicle wells 0%, saturating PEA agonist 100%; hit rate 0.99% among 360,000;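 active means activation above the mean activation of all test compounds in the run plus 3 SD, cut at about 38% in these data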
# Target sequence (Q96RJ0 whole entry, looked up): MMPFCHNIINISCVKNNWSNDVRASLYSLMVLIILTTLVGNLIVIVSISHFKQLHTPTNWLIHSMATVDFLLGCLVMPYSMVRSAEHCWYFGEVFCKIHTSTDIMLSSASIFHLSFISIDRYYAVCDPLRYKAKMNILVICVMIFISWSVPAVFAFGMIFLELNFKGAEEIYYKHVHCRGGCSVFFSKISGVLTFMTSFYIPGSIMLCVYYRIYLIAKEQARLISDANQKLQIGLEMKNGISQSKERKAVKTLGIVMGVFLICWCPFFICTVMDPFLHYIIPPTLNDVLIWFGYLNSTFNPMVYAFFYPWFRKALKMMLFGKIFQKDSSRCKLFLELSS
#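 Test system: RD-HGA16 (CHO) cells co-expressing Gα16 and hTAAR1 | Doses: Single dose, 3 µM | Schedule: 17-24 h seeding, 75 min 37 °C dye, 30 min RT | Evaluation: % activation from peak over basal fluorescence ratio, DMSO-to-PEA scaled | Technique: Kinetic Fluo-8 calcium fluorescence | Benchmarks: Low control DMSO, high control PEA (EC100)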
# TAAR1 antagonist – human TAAR1 antagonism | inhibition, % at 3 µM | hit rate 1.5% among 360,000 | CHO RD-HGA16 TAAR1, Fluo-8 calcium fluorescence, antagonist | Q96RJ0;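 active means inhibition above a per-plate cutoff, the mean inhibition of test compounds on that plate plus 3 SD, cut at about 49% in these data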;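 further: 0% = DMSO plus EC80 beta-PEA response and 100% = DMSO alone without agonist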
#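 System: RD-HGA16 CHO cells with stable hTAAR1 and Gα16 | Probe or stimulus: EC80 β-phenethylamine stimulus | Dosing: 3 µM, single point | Times: Dye loading 75 min at 37 °C, then 30 min room temperature | Measured by: Fluo-8 calcium-sensitive fluorescence | Read-out basis: % inhibition of agonist calcium response | Replicates: n of 1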
# MPTP inh – blocks calcium-induced mitochondrial swelling | isolated mouse mitochondria, Ca2+ swelling absorbance, 30 min | inhibition, % at 10 µM | hit rate 1.4% among 360,000;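 active means inhibition of 50% or more, scaled per plate between neutral and stimulator controls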;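 further: 0% = DMSO wells given calcium and 100% = 1 mM EGTA wells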
# TAAR1 ag conf – confirmation of human TAAR1 agonists. shares compounds with TAAR1 ag. activation, % at 3 µM. hit rate 82% among 2,400. CHO RD-HGA16 TAAR1, Fluo-8 calcium fluorescence; scaled: DMSO 0%, maximal phenethylamine 100%;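 active means activation above a cutoff set at the run's mean compound activation plus 3 SD, cut at about 39% in these data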
# Ga16 ag counter – nonselective agonism, TAAR1 counter-screen; AID 651787; hit rate 50% among 2,400; activation, % at 3 µM; CHO-Ga16 parental, Fluo-8 calcium fluorescence; normalized to maximal ATP response, DMSO zero; shares compounds with TAAR1 ag;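 active means activation above the run cutoff, the mean activation over all tested wells plus 3 SD, cut at about 12% in these data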;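 further: 0% = DMSO wells and 100% = maximal ATP response on the peak over basal ratio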
# TAAR1 desens – human TAAR1 agonist that also desensitizes the receptor. shares compounds with TAAR1 ag. CHO RD-HGA16 hTAAR1, Fluo-8 calcium, beta-PEA response inhibition. inhibition, % at 3 µM. hit rate 46% among 2,400. AID 651951;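 active means inhibition above the run cutoff, the mean inhibition of all test compounds plus 3 SD, cut at about 49% in these data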;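 further: beta-PEA stimulus applied at its EC80; loss of beta-PEA calcium signal after compound pretreatment read as receptor desensitization; 0% = DMSO with beta-PEA at EC80 and 100% = DMSO alone without agonist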
# Ga16 nonsel ant – counter-screen for TAAR1 agonists: nonselective Ga16 antagonists; CHO-Ga16 ATP-induced calcium, Fluo-8 fluorescence; inhibition, % at 3 µM; hit rate 39% among 2,400; shares compounds with TAAR1 ag;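 active means inhibition above the plate's mean compound inhibition plus 3 SD, computed per plate, cut at about 22% in these data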;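 further: 0% = EC80 ATP with DMSO and 100% = DMSO wells without ATP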
# Starred values were filed as active, the others as inactive; x = not tested or not shown.
SMILES,GPR7 antagonist,DAGLB inhibitor,TAAR1 ag,TAAR1 antagonist,MPTP inh,TAAR1 ag conf,Ga16 ag counter,TAAR1 desens,Ga16 nonsel ant
COCCNc1nc(NCc2ccccc2)nc2ccsc12,x,x,153*,104*,2,123*,103*,107*,102*
O=C(Cc1ccccc1)NC(=S)Nc1cc(C(F)(F)F)ccc1Cl,7,-17,53*,49*,3,49*,20*,39,19
O=S(=O)(Nc1ccc(S(=O)(=O)Nc2cccc3ccccc23)cc1)c1ccccc1,2,2,41*,12,18,40*,11,24,16
Cc1ccc(-c2c(C(=O)N/N=C/c3ccoc3)nnn2-c2nonc2N)cc1,-8,1,73*,20,0,87*,59*,14,6
CCCCCCN1C[C@@H](n2cc(C3CC3)nn2)[C@H](O)C[C@@H]1c1ccc(OC)cc1,x,-3,-1,5,0,x,x,x,x
O=S1(=O)N[C@H](Cc2ccccc2)COc2cc(N3CCC[C@H]3CO)ccc21,x,x,0,-16,0,x,x,x,x
CC1CCCC(C)N1C(=O)CNCc1ccc2c(c1)OCO2 (centres undefined),-1,0,71*,3,-1,23,5,-4,-5
CC(CCc1ccccc1)NCC#N (centres undefined),-9,0,53*,-15,0,51*,0,8,6
CC(C)CNC(=O)c1ccccc1-c1ccccc1C(=O)O,5,2,54*,3,0,7,5,-2,7
CCC(NC(=S)NC1CCCCC1)c1ccc(C)cc1 (centres undefined),1,-2,x,x,1,x,x,x,x
OC(c1ccccc1)(c1ccccc1)C1CCN(CCCOc2ccc(-c3cccnc3)cc2)CC1,x,x,53*,37,x,33,21*,30,29*
COc1ccc(C2=NOC(Cn3nc(C(=O)NCc4ccc(OC(F)(F)F)cc4)cc3-c3ccccc3)C2)cc1 (centres undefined),x,0,2,24,2,x,x,x,x
O=[N+]([O-])c1ccccc1CCO,x,x,8,-27,x,x,x,x,x
CCOC(=O)C1=C(COC(=O)/C=C/c2ccccc2Cl)NC(=O)NC1C (centres undefined),-16,0,7,40,0,x,x,x,x
CCCn1c(N)c(N(CCOC)C(=O)COC(=O)CSc2cc(C)c3ccccc3n2)c(=O)[nH]c1=O,x,1,1,-10,-1,x,x,x,x
O=C(N/N=C/c1cccnc1)c1ccc(O)cc1,-10,2,15,-9,0,x,x,x,x
O=S(=O)(Nc1ccc(N=Nc2ccc(O)c3ccccc23)cc1)c1ccccc1,4,31,2,16,29,x,x,x,x
O=C(N/N=C/c1ccco1)c1cc(-c2ccc3ccccc3c2)n[nH]1,-6,4,48*,71*,2,67*,53*,96*,88*
CC(=O)Nc1sc(N/N=C/c2ccc(O)cc2)nc1-c1ccc(C)cc1,-3,-1,0,-22,1,x,x,x,x
CSc1ccc(/C=C/C(=O)N2CCN(c3ccccn3)CC2)cc1,-11,2,0,0,-2,x,x,x,x
ClC(Cl)(c1nnnn1-c1ccccc1)c1nnnn1-c1ccccc1,1,1,58*,38,8,52*,24*,36,29*
O=c1[nH]c(CN(CCc2ccccc2)S(=O)(=O)c2ccc(Cl)cc2)nc2ccccc12,-3,-1,79*,73*,0,90*,14*,95*,24*
CCc1ccc(C(=O)NCc2ccc(Cl)cc2)cc1,9,-8,65*,33,2,2,21*,8,15
N=C1/C(=C\c2coc3ccccc3c2=O)C(=O)N=C2SC=CN12,15,-50,148*,60*,37,110*,118*,75*,75*
Cc1noc(C)c1COC(=O)c1cccc(S(=O)(=O)N2CCOCC2)c1,x,3,48*,16,0,3,1,-1,8
SMILES,GPR7 antagonist,DAGLB inhibitor,TAAR1 ag,TAAR1 antagonist,MPTP inh,TAAR1 ag conf,Ga16 ag counter,TAAR1 desens,Ga16 nonsel ant
CCOc1ccc(NS(=O)(=O)c2ccc(NC(=S)NC(C)=O)cc2)cc1,14,-3,85*,22,0,75*,48*,53*,33*
CC1=NN(c2ccc(C)cc2C)C(=O)C1C(c1ccccc1O)C1C(=O)N(c2ccc(C)cc2C)N=C1C (centres undefined),-5,1,2,-20,0,x,x,x,x
CC(C)(C)c1ccc(C(=O)NC(=S)NNC(=O)COc2ccccc2)cc1,-20,2,124*,67*,16,124*,101*,100*,81*
CC1(C(=O)Nc2ccc3c(c2)OCCO3)CSCC(=O)N1CCc1ccccc1F (centres undefined),x,x,22,-12,-1,x,x,x,x
CC1(c2nnnn2-c2ccc3c(c2)OCCO3)CCC(=O)N1C1CC1 (centres undefined),x,x,2,-11,1,x,x,x,x
CCCCc1c(-c2ccccc2OC)ncn1CCc1ccccc1,x,x,61*,34,5,77*,12*,66*,27*
CC1CCCCC1NC(=O)COC(=O)c1ccc2c(=O)n3c(nc2c1)CCC3 (centres undefined),x,-1,2,3,0,x,x,x,x
CCOC(=O)C1=CCC(c2ccc(C)cc2)N(S(=O)(=O)c2ccc(C)cc2)C1 (centres undefined),x,x,0,-16,-1,x,x,x,x
Cn1ccc2c(-c3ccc4c(c3)OCCO4)cc3c(c21)C1CCC3C1 (centres undefined),x,x,-1,-12,1,x,x,x,x
CCCN(C)C[C@@H]1Oc2ncc(Br)cc2C(=O)N([C@@H](C)CO)C[C@H]1C,x,-4,0,-15,-1,x,x,x,x
O=C(NCCCN1CCOCC1)/C(=C/c1ccc(-c2cccc([N+](=O)[O-])c2)o1)NC(=O)c1ccccc1,x,3,1,0,0,x,x,x,x
CCCCCCCCN1C(=O)[C@@H](CC(=O)NCCc2ccccc2OC)C[C@@]2(C(=O)OC)C1=C[C@H](C1CCCC1)O[C@@H]2C,x,x,62*,28,x,72*,3,64*,9
COC(=O)c1cc2c(c3c4cc(F)ccc4n(S(=O)(=O)c4cccc(C)c4)c13)C(=O)N(Cc1ccc(N(C)C)cc1)C2,x,x,-1,-9,x,x,x,x,x
O=C(Nc1ccc(F)cc1F)Nc1ccc(F)cc1F,8,0,6,7,17,x,x,x,x
C#CCN(C[C@H]1[C@H](OC(=O)NCCCCCC)[C@H](OC(=O)NCCCCCC)CN(C(=O)OC(C)C)N1C(=O)OC(C)C)S(=O)(=O)c1ccc(C)cc1,x,x,1,1,x,x,x,x,x

# Compound activity as filed in PubChem BioAssay.
